Legend:
[1] = target: T1, Adrenergic receptor alpha-1 (Rattus norvegicus, UniProt P15823+P23944+P43140); test: Displacement of [3H]prazosin from alpha-1 adrenoceptors in whole rat brain membranes; assay type: cell membranes
T1 sequence (P15823 whole entry): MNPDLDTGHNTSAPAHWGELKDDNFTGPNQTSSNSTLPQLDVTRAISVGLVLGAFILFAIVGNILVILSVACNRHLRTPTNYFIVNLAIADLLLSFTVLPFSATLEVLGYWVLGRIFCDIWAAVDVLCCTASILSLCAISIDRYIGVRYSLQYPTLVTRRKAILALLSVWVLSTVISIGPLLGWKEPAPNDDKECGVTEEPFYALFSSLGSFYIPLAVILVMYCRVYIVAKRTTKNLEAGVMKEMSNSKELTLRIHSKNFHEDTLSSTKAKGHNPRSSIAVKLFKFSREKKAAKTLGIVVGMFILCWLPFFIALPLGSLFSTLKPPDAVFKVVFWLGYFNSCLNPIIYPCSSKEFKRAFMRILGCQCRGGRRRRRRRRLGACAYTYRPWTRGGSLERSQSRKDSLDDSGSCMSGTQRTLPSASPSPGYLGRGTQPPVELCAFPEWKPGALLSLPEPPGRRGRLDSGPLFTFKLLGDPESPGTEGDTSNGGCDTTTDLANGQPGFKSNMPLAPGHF
T1 sequence (P23944 whole entry): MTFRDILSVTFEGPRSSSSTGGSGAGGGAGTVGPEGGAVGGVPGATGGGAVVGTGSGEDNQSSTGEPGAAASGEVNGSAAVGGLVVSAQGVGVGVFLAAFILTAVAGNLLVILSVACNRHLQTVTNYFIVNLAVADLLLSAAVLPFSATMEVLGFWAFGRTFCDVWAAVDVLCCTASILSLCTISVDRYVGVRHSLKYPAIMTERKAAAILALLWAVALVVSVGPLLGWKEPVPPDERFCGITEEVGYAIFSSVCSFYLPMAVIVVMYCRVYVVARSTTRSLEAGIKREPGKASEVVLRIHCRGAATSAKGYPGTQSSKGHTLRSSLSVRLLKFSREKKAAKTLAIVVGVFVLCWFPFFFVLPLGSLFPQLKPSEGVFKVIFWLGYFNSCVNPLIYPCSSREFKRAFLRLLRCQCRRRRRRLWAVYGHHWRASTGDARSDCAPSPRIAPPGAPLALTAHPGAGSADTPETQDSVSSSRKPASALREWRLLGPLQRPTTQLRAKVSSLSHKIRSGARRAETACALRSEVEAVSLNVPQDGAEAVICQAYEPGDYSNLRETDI
T1 sequence (P43140 whole entry): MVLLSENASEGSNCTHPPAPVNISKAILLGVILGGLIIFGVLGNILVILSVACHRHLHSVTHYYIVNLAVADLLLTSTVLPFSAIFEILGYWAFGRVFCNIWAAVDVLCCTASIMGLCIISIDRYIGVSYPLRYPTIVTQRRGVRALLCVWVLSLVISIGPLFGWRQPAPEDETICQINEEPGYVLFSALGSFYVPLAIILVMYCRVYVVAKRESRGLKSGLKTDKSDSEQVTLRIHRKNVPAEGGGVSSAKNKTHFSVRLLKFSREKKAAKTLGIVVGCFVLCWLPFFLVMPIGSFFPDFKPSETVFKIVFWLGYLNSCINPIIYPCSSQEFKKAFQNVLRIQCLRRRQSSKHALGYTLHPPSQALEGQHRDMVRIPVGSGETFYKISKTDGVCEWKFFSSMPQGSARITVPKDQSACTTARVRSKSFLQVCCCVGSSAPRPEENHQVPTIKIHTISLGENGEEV
Summary of the method: (§1)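 Radioligand displacement from rat brain membranes: 3H-ketanserin on cortical membranes (5-HT2), 3H-prazosin on whole brain membranes (alpha1), 3H-spiperone on striatal membranes (D2). Two full concentration-effect curves per compound, each with five test drug concentrations in triplicate spanning three decades. IC50 estimated from curves on a log-concentration scale. Outliers beyond 3 times the sd-ratio were discarded after extra determinations.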

[2] = target: Serotonin 2 (5-HT2) receptor (Rattus norvegicus, UniProt P30994+P08909+P14842); test: Displacement of [3H]ketanserin from 5-hydroxytryptamine 2 receptor in rat cortical membranes; assay type: cell membranes, Membrane; summary of the method: as §1
D(2) dopamine receptor = D(2) dopamine receptor (Rattus norvegicus, UniProt P61169); test: Displacement of [3H]spiperone from dopamine D2 receptors in rat striatal membranes; assay type: cell membranes, Membrane; summary of the method: as §1
Rattus norvegicus = species: Rattus norvegicus; test: Inhibition of quipazine-induced head twitches in rats after 2 hrs of pretreatment; assay type: functional
Summary of the method: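 Test drug was given sc or po to rats 2 or 24 h before quipazine (15 µmol/kg, sc). Head twitches were counted 30-40 min after quipazine, at least four animals per dose. Counts were expressed as percent of a quipazine-only control group.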

[3] = Rattus norvegicus, read-out: ED50

D(2) dopamine receptor, sequence (P61169 whole entry): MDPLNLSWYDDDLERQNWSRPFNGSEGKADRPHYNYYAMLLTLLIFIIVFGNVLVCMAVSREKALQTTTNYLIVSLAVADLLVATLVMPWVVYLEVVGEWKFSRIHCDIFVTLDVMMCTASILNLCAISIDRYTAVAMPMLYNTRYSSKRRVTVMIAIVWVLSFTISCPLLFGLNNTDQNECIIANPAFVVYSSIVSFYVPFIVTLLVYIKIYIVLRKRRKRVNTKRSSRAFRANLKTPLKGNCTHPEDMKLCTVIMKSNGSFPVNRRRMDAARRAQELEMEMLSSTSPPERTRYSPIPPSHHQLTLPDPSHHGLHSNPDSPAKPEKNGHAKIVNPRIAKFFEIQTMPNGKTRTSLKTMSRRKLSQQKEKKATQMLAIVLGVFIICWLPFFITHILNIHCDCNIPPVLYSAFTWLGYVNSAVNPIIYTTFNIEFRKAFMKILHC

SMILES	IC50 [1] [nM]	IC50 [2] [nM]	IC50 (D(2) dopamine receptor) [nM]	ED50 (Rattus norvegicus) [µM/kg]	ED50 (Rattus norvegicus; [3]) [µmol/kg]
Cl.Cl.OCCN1CCN(C2CC(c3ccc(F)cc3)c3cc(Cl)ccc32)CC1 (single isomer, unassigned; (-))	210	11	370	0.86	–
Cl.Cl.OCCN1CCN(C2CC(c3ccc(F)cc3)c3cc(F)ccc32)CC1 (stereo in doubt; (-)-13)	1100	500	22000	>2.8	–
Cl.Cl.OCCN1CCN(C2CC(c3ccc(F)cc3)c3cc(F)ccc32)CC1 (single isomer, unassigned; (+))	72	12	330	0.33	–
Fc1ccc(C2CC(N3CCN(CCN4CCCN=C4S)CC3)c3ccc(Cl)cc32)cc1.O=C(O)/C=C\C(=O)O.O=C(O)/C=C\C(=O)O (stereo not drawn)	170	1.5	93	–	0.048
CC(C)N1CCN(CCN2CCN(C3CC(c4ccccc4F)c4cc(Cl)ccc43)CC2)C1=O.O=C(O)/C=C\C(=O)O.O=C(O)/C=C\C(=O)O (stereo not drawn)	670	3.5	–	–	2.1
O=C(O)/C=C\C(=O)O.O=C(O)/C=C\C(=O)O.O=c1[nH]c2ccccc2c(=O)n1CCN1CCN(C2CC(c3ccc(F)cc3)c3cc(Cl)ccc32)CC1 (stereo not drawn)	78	3.8	93	–	> 3.3
Cl.Cl.OCCN1CCN(C2CC(c3ccc(F)cc3)c3cc(Cl)ccc32)CC1 (single isomer, unassigned; (+))	2500	230	6300	>2.8	–
Cc1ccc(C2CC(N3CCN(CCN4CCN(C(C)C)C4=O)CC3)c3ccc(Cl)cc32)cc1.O=C(O)/C=C\C(=O)O (stereo not drawn)	60	11	–	–	> 3.5
CC(C)N1CCN(CCN2CCN(C3CC(c4cccc(F)c4)c4cc(Cl)ccc43)CC2)C1=O.O=C(O)/C=C\C(=O)O (stereo not drawn)	970	26	–	–	–
Cl.Cl.Fc1ccc(C2CC(N3CCN(CCN4CCCNC4=S)CC3)c3ccc(F)cc32)cc1 (racemic)	–	42	2900	–	–
O=C(O)/C=C\C(=O)O.O=C(O)/C=C\C(=O)O.OCCN1CCN(C2CC(c3ccc(F)cc3)c3cccc(Cl)c32)CC1 (stereo not drawn)	38	15	46	–	1.3
Cc1nc2sccn2c(=O)c1CCN1CCN(C2CC(c3ccc(F)cc3)c3cc(Cl)ccc32)CC1.O=C(O)/C=C\C(=O)O.O=C(O)/C=C\C(=O)O (stereo not drawn)	24	19	65	–	1.9
CSc1ccc2c(c1)C(c1ccc(F)cc1)CC2N1CCN(CCN2CCN(C(C)C)C2=O)CC1 (stereo not drawn)	250	4	–	–	> 3.4
O=C(O)/C=C\C(=O)O.O=C(O)/C=C\C(=O)O.O=C1NCCCN1CCN1CCN(C2CC(c3ccc(F)cc3)c3cc(Cl)ccc32)CC1 (stereo in doubt; (+)-41)	–	120	1700	–	–
CCN1CCN(CCN2CCN(C3CC(c4ccc(F)cc4)c4cc(Cl)ccc43)CC2)C1=O.O=C(O)/C=C\C(=O)O.O=C(O)/C=C\C(=O)O (stereo not drawn)	240	2.6	–	–	0.042
O=C(O)/C=C\C(=O)O.O=C(O)/C=C\C(=O)O.O=C1N(CCN2CCN(C3CC(c4ccc(F)cc4)c4cc(Cl)ccc43)CC2)CCN1c1ccccc1 (stereo not drawn)	310	44	–	–	> 6.7
CC(C)N1CCN(CCN2CCN(C3CC(c4ccccc4)c4cc(Cl)ccc43)CC2)C1=O.O=C(O)/C=C\C(=O)O.O=C(O)/C=C\C(=O)O (stereo not drawn)	510	9.9	–	–	1
CN1CCN(CCN2CCN(C3CC(c4ccc(F)cc4)c4cc(Cl)ccc43)CC2)C1=O.O=C(O)/C=C\C(=O)O (stereo not drawn)	600	2.8	–	–	0.093
Cl.Cl.Fc1ccc(C2CC(N3CCN(CCN4CCCNC4=S)CC3)c3ccc(Cl)cc32)cc1 (stereo in doubt; (+)-39)	350	21	490	–	–
Cl.Cl.OCCN1CCN(C2CC(c3ccc(F)cc3)c3cc(Cl)ccc32)CC1 (stereo in doubt; 10)	230	25	–	0.23	–
CC(C)N1CCN(CCN2CCN(C3CC(c4ccc(F)cc4)c4cc(Cl)ccc43)CC2)C1=O.O=C(O)/C=C\C(=O)O.O=C(O)/C=C\C(=O)O (stereo in doubt; 20)	260	3.9	–	0.06	–
CC(C)N1CCN(CCN2CCN(C3CC(c4ccc(Cl)cc4)c4cc(Cl)ccc43)CC2)C1=O.O=C(O)/C=C\C(=O)O (stereo not drawn)	180	15	–	–	2.9
O=C(O)/C=C\C(=O)O.O=C(O)/C=C\C(=O)O.O=C1N(CCO)CCN1CCN1CCN(C2CC(c3ccc(F)cc3)c3cc(Cl)ccc32)CC1 (stereo not drawn)	710	6.1	–	–	1.1
CC(C)N1CCN(CCN2CCN(C3CC(c4ccc(F)cc4)c4cc(C(F)(F)F)ccc43)CC2)C1=O.O=C(O)/C=C\C(=O)O.O=C(O)/C=C\C(=O)O (stereo not drawn)	370	3.7	–	–	0.13
O=C(O)/C=C\C(=O)O.O=C(O)/C=C\C(=O)O.OCCN1CCN(C2CC(c3ccc(F)cc3)c3cc(C(F)(F)F)ccc32)CC1 (stereo not drawn)	380	8.9	–	–	1
CC(C)N1CCN(CCN2CCN(C3CC(c4ccc(F)cc4)c4cc(Br)ccc43)CC2)C1=O.O=C(O)/C=C\C(=O)O.O=C(O)/C=C\C(=O)O (stereo not drawn)	270	6.4	–	–	0.098
O=C1NCCN1CCN1CCN(C2CC(c3ccc(F)cc3)c3cc(Cl)ccc32)CC1 (stereo not drawn)	200	2.9	–	–	0.34
O=C(O)/C=C\C(=O)O.O=C(O)/C=C\C(=O)O.O=C1NCCCN1CCN1CCN(C2CC(c3ccc(F)cc3)c3cc(F)ccc32)CC1 (single isomer, unassigned; (-))	–	57	4000	–	–

— ChEMBL document CHEMBL1126803, “Stereospecific and selective 5-HT2 antagonism in a series of 5-substituted trans-1-piperazino-3-phenylindans” (J Med Chem, 1993)
